# Data from ChEMBL document CHEMBL1154855 (Eur J Med Chem, 2010).
# Legend:
# [1] = tested on: Human immunodeficiency virus 1; assay: Antiviral activity against HIV1 3B-infected in human MT4 cells assessed as protection from virus-induced cytopathogenicity after 5 days by MTT assay; type: functional, organism-based; conditions: Human immunodeficiency virus 1, 3B, MT4, 120 h
# Method in brief: (§1)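 MT-4 cells at 3 × 10^4 per well were infected with HIV (IIIB or ROD) at 50% cell culture infective doses. Graded compound concentrations were added immediately after infection. Plates were incubated for 5 days at 37 °C and viable cells were counted by MTT.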
# [2] = tested on: Human immunodeficiency virus 2; assay: Antiviral activity against HIV2 ROD infected in human MT4 cells assessed as protection from virus-induced cytopathogenicity after 5 days by MTT assay; type: functional, organism-based; conditions: Human immunodeficiency virus 2, ISOLATE ROD, MT4, 120 h; method in brief: as §1
# [3] = Cytotoxicity against HIV2 ROD infected human MT4 cells by MTT assay; type: cell-based; conditions: MT4 cells infected with HIV-2 ROD
# Method in brief: (§2)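 MT-4 cells (3 × 10^4 per well) were cultured in microdilution trays with various concentrations of compound, then incubated 5 days at 37 °C, and viable cell number was read by MTT.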
# [4] = Selectivity index, ratio of CC50 for HIV2 ROD infected human MT4 cells to IC50 for […] ROD; type: functional
# HeLa [5] = assay: Cytotoxicity against VSV infected human HeLa cells by trypan blue exclusion method; type: cell-based; conditions: hela
# Method in brief: (§3)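 Uninfected confluent cultures were run in parallel with the infected cultures. Medium was replaced by 1 ml maintenance medium with serial compound concentrations; cell controls received no compound. Cultures were incubated at 37 °C. After 2 and 7 days, compound was withdrawn and viability was determined by trypan blue exclusion.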
# HeLa [6] = assay: Cytotoxicity against Human coxsackievirus B4 infected human HeLa cells by trypan blue exclusion method; type: cell-based; conditions: hela; method in brief: as §3
# HeLa [7] = assay: Cytotoxicity against Respiratory syncytial virus infected human HeLa cells by trypan blue exclusion method; type: cell-based; conditions: hela; method in brief: as §3
# HEL [8] = assay: Cytotoxicity against Herpes simplex virus 1 KOS infected HEL cells by trypan blue exclusion method; type: cell-based; conditions: human, hel; method in brief: as §3
# HEL [9] = assay: Cytotoxicity against Herpes simplex virus 2 G infected HEL cells by trypan blue exclusion method; type: cell-based; conditions: human, hel; method in brief: as §3
# HEL [10] = assay: Cytotoxicity against Vaccinia virus infected HEL cells by trypan blue exclusion method; type: cell-based; conditions: human, hel; method in brief: as §3
# HEL [11] = assay: Cytotoxicity against VSV infected HEL cells by trypan blue exclusion method; type: cell-based; conditions: human, hel; method in brief: as §3
# HEL [12] = assay: Cytotoxicity against acyclovir-sensitive Herpes simplex virus 1 KOS infected HEL cells by trypan blue exclusion method; type: cell-based; conditions: human; method in brief: as §3
# Vero [13] = assay: Cytotoxicity against PIV 3 infected african green monkey Vero cells by trypan blue exclusion method; type: cell-based; conditions: chlorocebus sabaeus, vero; method in brief: as §3
# Vero [14] = assay: Cytotoxicity against Reovirus 1 infected african green monkey Vero cells by trypan blue exclusion method; type: cell-based; conditions: chlorocebus sabaeus, vero; method in brief: as §3
# Vero [15] = assay: Cytotoxicity against Sindbis virus infected african green monkey Vero cells by trypan blue exclusion method; type: cell-based; conditions: chlorocebus sabaeus, vero; method in brief: as §3
# Vero [16] = assay: Cytotoxicity against Human coxsackievirus B4 infected african green monkey Vero cells by trypan blue exclusion method; type: cell-based; conditions: chlorocebus sabaeus, vero; method in brief: as §3
# Vero [17] = assay: Cytotoxicity against Punta Toro virus infected african green monkey Vero cells by trypan blue exclusion method; type: cell-based; conditions: chlorocebus sabaeus, vero; method in brief: as §3
# [18] = Cytotoxicity against Feline coronavirus infected cat CRFK cells by trypan blue exclusion method; type: cell-based, Felis catus; conditions: crfk; method in brief: as §3
# [19] = Cytotoxicity against Feline herpesvirus infected cat CRFK cells by trypan blue exclusion method; type: cell-based, Felis catus; conditions: crfk; method in brief: as §3
# MDCK [20] = assay: Cytotoxicity against Influenza A virus subtype H3N2 infected MDCK cells by trypan blue exclusion method; type: cell-based, Canis lupus familiaris; conditions: dog
# MDCK [21] = assay: Cytotoxicity against Influenza B virus infected MDCK cells by trypan blue exclusion method; type: cell-based, Canis lupus familiaris; conditions: dog
# [22] = Cytotoxicity against HIV1 3B-infected human MT4 cells by MTT assay; type: cell-based; conditions: MT4 cells infected with HIV-1 3B; method in brief: as §2
# Coxsackievirus B4 [23] = assay: Antiviral activity against Human coxsackievirus B4 infected in human HeLa cells assessed as protection from virus-induced cytopathogenicity after 2 days by MTT assay; type: functional, organism-based; conditions: Enterovirus B, 48 h
# [24] = tested on: Mammalian orthoreovirus 1; assay: Antiviral activity against Reovirus 1 infected in african green monkey Vero cells assessed as protection from virus-induced cytopathogenicity after 6 to 7 days by MTT assay; type: functional, organism-based; conditions: Mammalian orthoreovirus 1, Vero
# [25] = tested on: Vesicular stomatitis virus; assay: Antiviral activity against VSV infected in human HeLa cells assessed as protection from virus-induced cytopathogenicity after 1 to 2 days by MTT assay; type: functional, organism-based
# Streptococcus viridans = assay: Antibacterial activity against Streptococcus viridans after 24 hrs by broth microdilution method; type: functional
# Method in brief: (§4)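 Clinical isolates. Each dilution received 100 μl of 0.5 McFarland fresh culture. Solvent (DMSO), growth and standard controls were included. Tubes were incubated at 37 °C for 24 h. MIC is the highest dilution showing no turbidity. Tests were run in triplicate, with at least two repetitions.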
# Escherichia coli = assay: Antibacterial activity against Escherichia coli after 24 hrs by broth microdilution method; type: functional; method in brief: as §4
# Klebsiella pneumoniae = assay: Antibacterial activity against Klebsiella pneumoniae after 24 hrs by broth microdilution method; type: functional; method in brief: as §4
# Proteus mirabilis = assay: Antibacterial activity against Proteus mirabilis after 24 hrs by broth microdilution method; type: functional; method in brief: as §4
# [26] = tested on: Respiratory syncytial virus; assay: Antiviral activity against Respiratory syncytial virus infected in human HeLa cells assessed as protection from virus-induced cytopathogenicity after 4 days by MTT assay; type: functional, organism-based; conditions: 96 h
# Human alphaherpesvirus 1 [27] = assay: Antiviral activity against Herpes simplex virus 1 KOS infected in HEL cells assessed as protection from virus-induced cytopathogenicity after 2 to 3 days by MTT assay; type: functional, organism-based; conditions: Human alphaherpesvirus 1, KOS
# Human alphaherpesvirus 2 = assay: Antiviral activity against Herpes simplex virus 2 G infected in HEL cells assessed as protection from virus-induced cytopathogenicity after 2 to 3 days by MTT assay; type: functional, organism-based; conditions: Human alphaherpesvirus 2, strain G
# [28] = tested on: Vesicular stomatitis virus; assay: Antiviral activity against VSV infected in HEL cells assessed as protection from virus-induced cytopathogenicity after 1 to 2 days by MTT assay; type: functional, organism-based
# Human alphaherpesvirus 1 [29] = assay: Antiviral activity against acyclovir-sensitive Herpes simplex virus 1 KOS infected in HEL cells assessed as protection from virus-induced cytopathogenicity after 2 to 3 days by MTT assay; type: functional, organism-based; conditions: Human alphaherpesvirus 1, KOS
# Human respirovirus 3 = assay: Antiviral activity against PIV 3 infected in african green monkey Vero cells assessed as protection from virus-induced cytopathogenicity after 6 to 7 days by MTT assay; type: functional, organism-based; conditions: Human respirovirus 3, Vero
# Sindbis virus = assay: Antiviral activity against Sindbis virus infected in african green monkey Vero cells assessed as protection from virus-induced cytopathogenicity after 2 to 3 days by MTT assay; type: functional, organism-based
# Coxsackievirus B4 [30] = assay: Antiviral activity against Human coxsackievirus B4 infected in african green monkey Vero cells assessed as protection from virus-induced cytopathogenicity after 2 days by MTT assay; type: functional, organism-based; conditions: Enterovirus B, 48 h
# Punta Toro virus = assay: Antiviral activity against Punta Toro virus infected in african green monkey Vero cells assessed as protection from virus-induced cytopathogenicity by MTT assay; type: functional, organism-based
# Feline coronavirus = assay: Antiviral activity against Feline coronavirus infected in cat CRFK cells assessed as protection from virus-induced cytopathogenicity by MTT assay; type: functional, organism-based; conditions: Alphacoronavirus 1, CRFK
# Felid alphaherpesvirus 1 = assay: Antiviral activity against Feline herpesvirus infected in cat CRFK cells assessed as protection from virus-induced cytopathogenicity by MTT assay; type: functional, organism-based; conditions: Felid alphaherpesvirus 1, CRFK
# Influenza A virus [31] = assay: Antiviral activity against Influenza A virus H1N1 infected in MDCK cells assessed as protection from virus-induced cytopathogenicity after 6 to 7 days by MTT assay; type: functional, organism-based
# Influenza A virus [32] = assay: Antiviral activity against Influenza A virus H3N2 infected in MDCK cells assessed as protection from virus-induced cytopathogenicity after 6 to 7 days by MTT assay; type: functional, organism-based
# Influenza B virus = assay: Antiviral activity against Influenza B virus infected in MDCK cells assessed as protection from virus-induced cytopathogenicity after 6 to 7 days by MTT assay; type: functional, organism-based
# in vitro = conditions: human, HeLa cells
structure (smiles),measurement,setting,value
COc1cc(/C=C/C(=O)CC(=O)/C=C/c2ccc(OC(=O)[C@H](Cc3ccccc3)NC(=O)[C@@H](N)Cc3c[nH]c4ccccc34)c(OC)c2)ccc1OC(=O)[C@H](Cc1ccccc1)NC(=O)[C@@H](N)Cc1c[nH]c2ccccc12,IC50,[1],94 nM
same,IC50,[2],107 nM
same,CC50,[3],> 107 nM
same,Ratio CC50/IC50,[4],<1
same,CC50,HeLa [5],96 nM
same,CC50,HeLa [6],96 nM
same,CC50,HeLa [7],96 nM
same,CC50,HEL [8],96 nM
same,CC50,HEL [9],19 nM
same,CC50,HEL [10],19 nM
same,CC50,HEL [11],19 nM
same,CC50,HEL [12],19 nM
same,CC50,Vero [13],19 nM
same,CC50,Vero [14],96 nM
same,CC50,Vero [15],96 nM
same,CC50,Vero [16],96 nM
same,CC50,Vero [17],96 nM
same,CC50,[18],> 96 nM
same,CC50,[19],> 96 nM
same,CC50,MDCK [20],46 nM
same,CC50,MDCK [21],46 nM
same,CC50,[22],> 94 nM
same,EC50,Coxsackievirus B4 [23],> 19 nM
same,EC50,[24],> 19 nM
same,EC50,[25],11 nM
same,MIC,Streptococcus viridans,0.43 µM
same,MIC,Escherichia coli,0.43 µM
same,MIC,Klebsiella pneumoniae,0.43 µM
same,MIC,Proteus mirabilis,0.43 µM
same,EC50,[26],> 19 nM
same,EC50,Human alphaherpesvirus 1 [27],> 19 nM
same,EC50,Human alphaherpesvirus 2,> 38 nM
same,EC50,[28],> 38 nM
same,EC50,Human alphaherpesvirus 1 [29],> 38 nM
same,EC50,Human respirovirus 3,> 38 nM
same,EC50,Sindbis virus,> 19 nM
same,EC50,Coxsackievirus B4 [30],> 19 nM
same,EC50,Punta Toro virus,> 19 nM
same,EC50,Feline coronavirus,> 96 nM
same,EC50,Felid alphaherpesvirus 1,> 96 nM
same,EC50,Influenza A virus [31],> 96 nM
same,EC50,Influenza A virus [32],> 96 nM
same,EC50,Influenza B virus,> 96 nM
same,selectivity ratio,in vitro,9
